# Assay results: ChEMBL document CHEMBL1121361, “Studies on the synthesis of chemotherapeutics. 10. Synthesis and antitumor activity of N-acyl- and N-(alkoxycarbonyl)-5-fluorouracil derivatives” (1980)
# Key:
# Mus musculus [1] = experiment: Antitumor activity against P-388 Leukemia in female BDF1 mice expressed as percent T/C at dose 50 mg/kg; type: functional
# Procedure, shortened: (§1)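 P-388 leukemia, 10⁶ cells implanted ip in BDF₁ mice, five per group. Test agents dissolved or suspended in 0.3% CMC-Na and dosed orally once daily for 9 days, beginning 1 day after implantation. Activity expressed as treated/control ratio of median survival time.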
# P388 [2] = experiment: Percentage change in median survival time of P388 (leukemia) inoculated female mice following 200 mg/kg p.o.; details: route oral
# P388 [3] = experiment: Percentage change in median survival time of P388 (leukemia) inoculated female mice following 100 mg/kg p.o.; details: route oral
# P388 [4] = experiment: Percentage change in median survival time of P388 (leukemia) inoculated female mice following 25 mg/kg p.o.; details: route oral
# Mus musculus [5] = experiment: Antitumor activity against P-388 Leukemia in female BDF1 mice expressed as percent T/C at dose 12.5 mg/kg; type: functional; procedure, shortened: as §1
# Mus musculus [6] = experiment: Antitumor activity against L-1210 in female BDF1 mice expressed as percent T/C at dose 100 mg/kg; type: functional
# Procedure, shortened: (§2)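 L-1210 leukemia, 10⁶ cells implanted ip into BDF₁ mice (five females per group, 17–23 g). Compound dissolved or suspended in 0.3% CMC-Na, given orally once daily for 5 days starting 1 day after implantation. Activity taken as the ratio of median survival time, treated vs control.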
# Mus musculus [7] = experiment: Antitumor activity against Meth A cells in female Balb/c mice expressed as percent T/C at dose 50 mg/kg
# Mus musculus [8] = experiment: Antitumor activity against MH 134 cells in female C3H mice expressed as percent T/C at dose 200 mg/kg
# Mus musculus [9] = experiment: Antitumor activity against MH 134 cells in female C3H mice expressed as percent T/C at dose 100 mg/kg
# Mus musculus [10] = experiment: Antitumor activity against MH 134 cells in female C3H mice expressed as percent T/C at dose 50 mg/kg
# Mus musculus [11] = experiment: Antitumor activity against L-1210 in female BDF1 mice expressed as percent T/C at dose 300 mg/kg; type: functional; procedure, shortened: as §2
# Mus musculus [12] = experiment: Antitumor activity against Meth A cells in female Balb/c mice expressed as percent T/C at dose 100 mg/kg
# Mus musculus [13] = experiment: Antitumor activity against L-1210 in female BDF1 mice expressed as percent T/C at dose 200 mg/kg; type: functional; procedure, shortened: as §2
# Mus musculus [14] = experiment: Antitumor activity against L-1210 in female BDF1 mice expressed as percent T/C at dose 50 mg/kg; type: functional; procedure, shortened: as §2
# Mus musculus [15] = experiment: Antitumor activity against Meth A cells in female Balb/c mice expressed as percent T/C at dose 200 mg/kg
# Mus musculus [16] = experiment: Antitumor activity against L-1210 cells in female BDF1 mice expressed as percent T/C at dose 300 mg/kg; type: functional; procedure, shortened: as §2
# Mus musculus [17] = experiment: Antitumor activity against L-1210 cells in female BDF1 mice expressed as percent T/C at dose 100 mg/kg; type: functional; procedure, shortened: as §2
# Mus musculus [18] = experiment: Antitumor activity against MH 134 cells in female C3H mice expressed as percent T/C at dose 100 mg/kg; remark: listed apart in the source
# Mus musculus [19] = experiment: Antitumor activity against L-1210 cells in female BDF1 mice expressed as percent T/C at dose 50 mg/kg; type: functional; procedure, shortened: as §2
# Mus musculus [20] = experiment: Antitumor activity against MH 134 cells in female C3H mice expressed as percent T/C at dose 50 mg/kg; remark: listed apart in the source
# Mus musculus [21] = experiment: Antitumor activity against L-1210 cells in female BDF1 mice expressed as percent T/C at dose 200 mg/kg; type: functional; procedure, shortened: as §2
# Mus musculus [22] = experiment: Antitumor activity against MH 134 cells in female C3H mice expressed as percent T/C at dose 200 mg/kg; remark: listed apart in the source
# P388 [23] = experiment: Percentage change in median survival time of P388 (leukemia) inoculated female mice following 30 mg/kg p.o.; details: route oral
SMILES,T/C (Mus musculus [1]),T/C (P388 [2]),T/C (P388 [3]),T/C (P388 [4]),also measured
Cc1ccccc1C(=O)n1c(=O)c(F)cn(C(=O)OCc2ccccc2)c1=O,108%,110%,125%,,
CC(=O)n1c(=O)c(F)cn(C(=O)c2ccccc2C)c1=O,114%,,108%,97%,T/C (Mus musculus [5]): 111%
CCC(=O)n1cc(F)c(=O)n(C(=O)c2ccccc2C)c1=O,112%,138%,136%,103%,
O=C(OCc1ccccc1)n1c(=O)[nH]cc(F)c1=O,101%,96%,110%,,
CC(=O)n1cc(F)c(=O)n(C(C)=O)c1=O,103%,,86%,112%,T/C (Mus musculus [5]): 103%
CC(=O)n1cc(F)c(=O)n(C(=O)c2ccccc2)c1=O,116%,99%,144%,108%,
Cc1ccccc1C(=O)n1c(=O)c(F)cn(C(=O)O[C@H]2CCC3(C)C(=CCC4[C@@H]3CCC3(C)[C@@H](C(C)CCCC(C)C)CC[C@@H]43)C2)c1=O (stereo partly specified),98%,112%,100%,,
CCOC(=O)n1cc(F)c(=O)n(C(=O)c2ccccc2)c1=O,116%,83%,123%,103%,
Cc1ccccc1C(=O)n1c(=O)c(F)cn(C(=O)Oc2ccccc2)c1=O,106%,135%,129%,100%,
CCOC(=O)n1cc(F)c(=O)n(C(=O)CC)c1=O,112%,52%,82%,105%,
O=c1[nH]c(=O)n(C2CCCO2)cc1F (stereo unspecified) [TEGAFUR],104%,106%,136%,115%,T/C (Mus musculus [6]): 124%; T/C (Mus musculus [7]): 82%; T/C (Mus musculus [8]): 57%; T/C (Mus musculus [9]): 58%; T/C (Mus musculus [10]): 70%; T/C (Mus musculus [11]): 102%; T/C (Mus musculus [12]): 53%; T/C (Mus musculus [13]): 143%; T/C (Mus musculus [5]): 111%; T/C (Mus musculus [14]): 110%; T/C (Mus musculus [15]): 19%
O=C(Oc1ccccc1)n1c(=O)[nH]cc(F)c1=O,101%,,83%,112%,T/C (Mus musculus [5]): 97%
O=C(Oc1ccccc1)n1cc(F)c(=O)n(C(=O)c2ccccc2)c1=O,112%,107%,119%,99%,
COC(=O)n1cc(F)c(=O)n(C(=O)c2ccccc2C)c1=O,112%,142%,138%,101%,
CCC(=O)n1cc(F)c(=O)n(C(=O)c2ccccc2)c1=O,119%,90%,130%,110%,
Cc1ccccc1C(=O)n1c(=O)c(F)cn(C(=O)C(C)C)c1=O,112%,169%,116%,110%,
CCOC(=O)n1cc(F)c(=O)n(C(C)=O)c1=O,115%,,59%,103%,T/C (Mus musculus [5]): 94%
CC(=O)n1cc(F)c(=O)n(C(=O)OCc2ccccc2)c1=O,105%,112%,116%,,
CCOC(=O)n1cc(F)c(=O)n(C(=O)c2ccccc2C)c1=O,125%,164%,127%,112%,
CC(=O)n1cc(F)c(=O)n(C(=O)c2ccccc2C)c1=O,111%,121%,151%,121%,T/C (Mus musculus [7]): 71%; T/C (Mus musculus [16]): 167%; T/C (Mus musculus [17]): 128%; T/C (Mus musculus [12]): 58%; T/C (Mus musculus [18]): 43%; T/C (Mus musculus [19]): 110%; T/C (Mus musculus [20]): 61%; T/C (Mus musculus [21]): 136%; T/C (Mus musculus [22]): 25%; T/C (Mus musculus [15]): 32%
Cc1ccccc1C(=O)n1c(=O)[nH]cc(F)c1=O,127%,,103%,,T/C (P388 [23]): 124%
CCCCCCOC(=O)n1cc(F)c(=O)n(C(=O)c2ccccc2C)c1=O,106%,147%,96%,100%,
O=c1[nH]cc(F)c(=O)[nH]1 [FLUOROURACIL],76%,,,135%,T/C (Mus musculus [5]): 127%
CCCCCCC(=O)n1c(=O)c(F)cn(C(=O)OCC)c1=O,119%,74%,118%,110%,
